Columns and labels:
Mus musculus [1] = test: In vivo antitumor activity was determined against B16 melanoma mice as number of mice survived after administration of 300 ug/Kg dose of compound; Value represented as no of survivors/ treated = 4/9; type: functional
Mus musculus [2] = test: In vivo antitumor activity was determined against P388 leukemia mice as number of mice survived after administration of 600 ug/Kg dose of compound; Value represented as no of survivors/ treated = 4/8; type: functional
Rattus norvegicus [3] = species: Rattus norvegicus; test: (§1) Compound tested for adrenochrome formation in rat hepatic mycrosomal incubation; type: functional
Summary of the method: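 Adrenochrome assay for superoxide: epinephrine in 0.01 N HCl plus 300 µg of phenobarbital-induced rat liver microsomes at 37 °C. NADPH 0.4 mM was added to the sample side 1 min later, and the rate was read at 480 nm (ε 4.02 mM−1 cm−1). Drugs were at ≤100 µM, made in 150 mM KCl–50 mM Tris, pH 7.4. Percent stimulation is over basal rate, in triplicate.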

Mus musculus [4] = test: Antitumor activity against B16 melanoma in terms of percentage increase in life span in mice at an optimal dose of 300 ug/kg administered ip; type: functional
Mus musculus [5] = species: Mus musculus; test: Dose providing an increase in the life span of 45% over control in P388 tumor bearing mice; type: functional; settings: read-out: MED
Summary of the method: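 MED is the ip dose in mg/kg, given on days 1, 5 and 9 starting 1 day after implantation, that gives a 45% increase in life span over control in P388-bearing mice. It was derived from plotted log-dose response data.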

CCRF-CEM = test: Inhibitory dose required for the inhibition of human lymphoblastic leukemia cells(CCRF-CEM); type: functional; settings: read-out: ID50 (the source's name)
Rattus norvegicus [6] = species: Rattus norvegicus; test: (§2) Compound tested for NADPH oxidation in rat hepatic mycrosomal incubation; type: functional
Summary of the method: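 Phenobarbital-induced male Sprague-Dawley rat liver microsomes were placed in both cuvettes, without epinephrine. NADPH 0.4 mM was added to the sample side only, and absorbance was read at 340 nm. Percent stimulation = (drug rate − basal)/basal × 100. Values are the average ± standard errors of triplicates.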

Mus musculus [7] = test: Antitumor activity against P388 leukemia cells in terms of median survival time of mice at an optimal dose of 600 ug/kg administered ip; type: functional
Mus musculus [8] = test: Antitumor activity against P388 leukemia cells in terms of percentage increase in life span in mice at an optimal dose of 600 ug/kg administered ip; type: functional
Mus musculus [9] = test: Antitumor activity against B16 melanoma in terms of median survival time of mice at an optimal dose of 300 ug/kg administered ip; type: functional
P388 [10] = test: Inhibition of RNA synthesis was measured as the concentration required to cause 50% reduction (in 1h) in 2-[14C]uridine incorporation into acid precipitable material using P388 cells; type: functional, cell-based; settings: Mus musculus, P388, 1 h
P388 [11] = test: Inhibition of DNA synthesis was measured as the concentration required to cause 50% reduction (in 1h) in methyl [3H]thymidine incorporation into acid precipitable material using P388 cells; type: functional, cell-based; settings: Mus musculus
Mus musculus [12] = test: In vivo antitumor activity was determined against P388 leukemia mice as number of mice survived after administration of 450 ug/Kg dose of compound; Value represented as no of survivors/ treated = 3/8; type: functional
Mus musculus [13] = test: Antitumor activity against P388 leukemia cells in terms of percentage increase in life span in mice at an optimal dose of 450 ug/kg administered ip; type: functional
Mus musculus [14] = test: In vivo antitumor activity was determined against B16 melanoma in mice as number of mice survived after administration of 300 ug/Kg dose of compound; Value represented as no of survivors/ treated = 3/9; type: functional
Mus musculus [15] = species: Mus musculus; test: Antitumor activity against B16 melanoma in terms of percentage increase in life span in mice after 65 days; type: functional
Mus musculus [16] = test: Antitumor activity against P388 leukemia cells in terms of median survival time of mice at an optimal dose of 450 ug/kg administered ip; type: functional
Rattus norvegicus [17] = species: Rattus norvegicus; test: as §2; type: functional; remark: listed apart in the source
Summary of the method: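 Phenobarbital-induced rat liver microsomes (300 µg), 37 °C, no epinephrine; NADPH 0.4 mM added to sample cuvette only. A340 followed; % oxidation = (1 − A340/A'340)×100 vs cuvette not activated by microsomes; % stimulation = (drug rate − basal rate)/basal rate ×100. Drugs in 150 mM KCl-50 mM Tris pH 7.4; triplicate analyses, mean ± standard error.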

Rattus norvegicus [18] = species: Rattus norvegicus; test: as §1; type: functional; remark: listed apart in the source
Summary of the method: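 Superoxide read as adrenochrome from epinephrine (in 0.01 N HCl) with phenobarbital-induced rat liver microsomes (300 µg) at 37 °C; NADPH 0.4 mM added to sample cuvette after 1 min. Rate at 480 nm (ε 4.02 mM-1 cm-1); drug ≤100 µM in 150 mM KCl-50 mM Tris pH 7.4; % stimulation over basal rate; triplicate, mean ± standard error.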

Mus musculus [19] = test: Antitumor activity against P388 leukemia cells in terms of median survival time of mice at an optimal dose of 1000 ug/kg administered ip; type: functional
Mus musculus [20] = test: In vivo antitumor activity was determined against B16 melanoma mice as number of mice survived after administration of 900 ug/Kg dose of compound; Value represented as no of survivors/ treated = 2/9
Mus musculus [21] = test: Antitumor activity against B16 melanoma in terms of median survival time of mice at an optimal dose of 900 ug/kg administered ip; type: functional
Mus musculus [22] = test: Antitumor activity against B16 melanoma in terms of percentage increase in life span in mice at an optimal dose of 900 ug/kg administered ip; type: functional
Mus musculus [23] = test: In vivo antitumor activity was determined against P388 (adriamycin sensitive tumors) as number of mice survived after administration of 0.3-1.8 mg/kg, ip dose of compound; Value represented as no of survivors/ treated = 4/8; type: functional
Mus musculus [24] = test: In vivo antitumor activity was determined against P388 leukemia mice as number of mice survived after administration of 1000 ug/Kg dose of compound; Value represented as no of survivors/ treated = 2/8; type: functional
Mus musculus [25] = test: Antitumor activity against P388 leukemia cells in terms of percentage increase in life span in mice at an optimal dose of 1000 ug/kg administered ip; type: functional
Mus musculus [26] = test: In vivo antitumor activity was determined against P388 leukemia mice as number of mice survived after administration of 375 ug/Kg dose of compound; Value represented as no of survivors/ treated = 4/8; type: functional
Mus musculus [27] = test: Antitumor activity against P388 leukemia cells in terms of median survival time of mice at an optimal dose of 375 ug/kg administered ip; type: functional
Mus musculus [28] = test: Antitumor activity against P388 leukemia cells in terms of percentage increase in life span in mice at an optimal dose of 375 ug/kg administered ip; type: functional
Mus musculus [29] = test: In vivo antitumor activity was determined against B16 melanoma in mice as number of mice survived after administration of 300 ug/Kg dose of compound; Value represented as no of survivors/ treated = 5/9; type: functional

`Cc1c2oc3c(C)c(O)c(N)c(C(=O)N[C@@H]4C(=O)N[C@H](C(C)C)C(=O)N5CCC[C@H]5C(=O)N(C)CC(=O)N(C)[C@@H](C(C)C)C(=O)O[C@@H]4C)c3nc-2c(C(=O)N[C@@H]2C(=O)N[C@H](C(C)C)C(=O)N3CCC[C@H]3C(=O)N(C)CC(=O)N(C)[C@@H](C(C)C)C(=O)O[C@@H]2C)c(N)c1=O` was tested. Which Survivors (Mus musculus [1]) did it give?
The Survivors was 4.

What about the Survivors (Mus musculus [2]) of the same molecule?
Its Survivors is 4.

And the adrenochrome formation (Rattus norvegicus [3])?
The adrenochrome formation was 19.3 nM min-1 (mg of protein)-1.

And the ILS at 0.3 mg/kg (Mus musculus [4])?
The ILS at 0.3 mg/kg was 96%.

And the minimal effective dose (Mus musculus [5])?
Its minimal effective dose is 0.025 mg/kg.

And the IC50 (CCRF-CEM)?
The IC50 was 30 nM.

And the NADPH oxidation (Rattus norvegicus [6])?
The NADPH oxidation was 64.3 nM min-1 (mg of protein)-1.

And the MST (Mus musculus [7])?
Its MST is 52 days.

And the ILS at 0.6 mg/kg (Mus musculus [8])?
The ILS at 0.6 mg/kg was 382%.

What about the MST (Mus musculus [9]) of the same molecule?
The MST was 57 days.

What does the source list for `Cc1nc2c(C(=O)N[C@@H]3C(=O)N[C@H](C(C)C)C(=O)N4CCC[C@H]4C(=O)N(C)CC(=O)N(C)[C@@H](C(C)C)C(=O)O[C@@H]3C)c3nc4c(C(=O)N[C@@H]5C(=O)N[C@H](C(C)C)C(=O)N6CCC[C@H]6C(=O)N(C)CC(=O)N(C)[C@@H](C(C)C)C(=O)O[C@@H]5C)c(N)c(=O)c(C)c-4oc3c(C)c2o1` [listing 1 of 2 here]?
IC50 (P388 [10]): 90 nM; IC50 (P388 [11]): 1010 nM

Which Survivors (Mus musculus [12]) does the source give for `Cc1nc2c(C(=O)N[C@@H]3C(=O)N[C@H](C(C)C)C(=O)N4CCC[C@H]4C(=O)N(C)CC(=O)N(C)[C@@H](C(C)C)C(=O)O[C@@H]3C)c3nc4c(C(=O)N[C@@H]5C(=O)N[C@H](C(C)C)C(=O)N6CCC[C@H]6C(=O)N(C)CC(=O)N(C)[C@@H](C(C)C)C(=O)O[C@@H]5C)c(N)c(=O)c(C)c-4oc3c(C)c2o1` [listing 2 of 2 here] here?
The Survivors was 3.

What about the ILS at 0.45 mg/kg (Mus musculus [13]) of the same molecule?
Its ILS at 0.45 mg/kg is 277%.

And the Survivors (Mus musculus [14])?
Its Survivors is 3.

What about the IC50 (CCRF-CEM) of the same molecule?
Its IC50 is 110 nM.

What about the ILS (Mus musculus [15]) of the same molecule?
The ILS was 90%.

What about the MST (Mus musculus [16]) of the same molecule?
Its MST is 42.5 days.

What about the NADPH oxidation (Rattus norvegicus [17]) of the same molecule?
The NADPH oxidation was 21.3 nM min-1 (mg of protein)-1.

And the MST (Mus musculus [9])?
Its MST is 55 days.

What about the adrenochrome formation (Rattus norvegicus [18]) of the same molecule?
Its adrenochrome formation is 6.04 nM min-1 (mg of protein)-1.

What does the source list for `Cc1c2oc3c(C)c4oc(-c5ccccc5)nc4c(C(=O)N[C@@H]4C(=O)N[C@H](C(C)C)C(=O)N5CCC[C@H]5C(=O)N(C)CC(=O)N(C)[C@@H](C(C)C)C(=O)O[C@@H]4C)c3nc-2c(C(=O)N[C@@H]2C(=O)N[C@H](C(C)C)C(=O)N3CCC[C@H]3C(=O)N(C)CC(=O)N(C)[C@@H](C(C)C)C(=O)O[C@@H]2C)cc1=O`?
MST (Mus musculus [19]): 31.5 days; Survivors (Mus musculus [20]): 2; MST (Mus musculus [21]): 45 days; ILS at 0.9 mg/kg (Mus musculus [22]): 55%; minimal effective dose (Mus musculus [5]): 0.2 mg/kg; Survivors (Mus musculus [23]): 4; Survivors (Mus musculus [24]): 2; ILS (Sur) (Mus musculus [25]): 186%; IC50 (CCRF-CEM): 500 nM

How did the Survivors (Mus musculus [26]) turn out when `Cc1c2oc3c(C)c4oc(-c5ccccc5)nc4c(C(=O)N[C@@H]4C(=O)N[C@H](C(C)C)C(=O)N5CCC[C@H]5C(=O)N(C)CC(=O)N(C)[C@@H](C(C)C)C(=O)O[C@@H]4C)c3nc-2c(C(=O)N[C@@H]2C(=O)N[C@H](C(C)C)C(=O)N3CCC[C@H]3C(=O)N(C)CC(=O)N(C)[C@@H](C(C)C)C(=O)O[C@@H]2C)c(N)c1=O` was run?
The Survivors was 4.

What about the MST (Mus musculus [27]) of the same molecule?
Its MST is 52 days.

And the ILS at 0.3 mg/kg (Mus musculus [4])?
The ILS at 0.3 mg/kg was 103%.

What about the minimal effective dose (Mus musculus [5]) of the same molecule?
The minimal effective dose was 0.03 mg/kg.

And the IC50 (CCRF-CEM)?
Its IC50 is 30 nM.

And the ILS at 0.375 mg/kg (Mus musculus [28])?
The ILS at 0.375 mg/kg was 382%.

What about the Survivors (Mus musculus [29]) of the same molecule?
Its Survivors is 5.

What about the MST (Mus musculus [9]) of the same molecule?
The MST was 59 days.

Source: ChEMBL document CHEMBL1123113, “"Reverse" and "symmetrical" analogues of actinomycin D: metabolic activation and in vitro and in vivo tumor growth inhibitory activities” (J Med Chem, 1985)
